The data set is described as follows: Toxicity liver stage against HepG2, at 10uM. In kind it is cell-based. Also on record: test concentration 10 uM, cell line HepG2-A16-CD81EGFP. The settings on record: human, HepG2-A16-CD81EGFP cells; read-out: INHIBITION
The essentials:
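Uninfected HepG2-A16-CD81EGFP cells, 3 × 10^3 per well, 1536-well, plated on prespotted compound at 10 μM final, parasite-free screening media added to match infected plates; puromycin 10 μM positive, DMSO 0.5% negative; run in parallel with 48 h PbLuc assay at 37 °C, 5% CO2; viability by CellTiter-Glo luminescence, normalized to controls.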
For `O=C(O)c1cn(-c2ccccn2)c(=O)c2ccccc12`, the cytotoxicity at 10 µM came out at 0.847%.
As for `COc1ccc(C(=O)CNC(=O)c2nc(Cl)sc2C(C)C)cc1`, the figure is -3.15%.
The figure for `O=S(=O)(NCC1(c2cccs2)CCCC1)c1cccnc1` is -2.56%; for `COc1ccc(CN2C[C@@H]3CN(C(=O)[C@H]4CCCO4)C[C@@H]3C2=O)cc1` it is -0.0368%; for `CN(C)C(=O)N1CC2(CCN(S(C)(=O)=O)CC2)c2ccccc21` it is -121%.
Regarding `Cc1nc(N(C)C)nc2c1COCC21CCN(C(=O)NCC(C)C)C1` (stereo unspecified), the cytotoxicity at 10 µM stood at 7.63%.
As for `O=C(CC1CC1)N1CCC2(CC1)CC(Oc1ccccc1)CO2` (stereo unspecified), the figure is -0.82%.
The figure for `Cc1ccc(CN2CCC3(CC2)CC(NC(=O)c2ccccn2)CO3)o1` (stereo unspecified) is 3.8%; for `COc1ccc(C(C)Nc2nc3c(C)nn(C)c3c(=O)n2C)cc1` (stereo unspecified) it is 1.89%; for `CC(C)(C)C(=O)N1CCCc2c(cnn2-c2ccccc2)C1` it is 7.15%.
As for `Cc1nccn1-c1ccc(CN2CC3C[C@@H](O)CN3C[C@@H]2C)cc1` (stereo partly specified), the figure is 6.26%; as for `O=C1Nc2ccccc2CN(CC2CCCC2)C12CCNC2` (stereo unspecified), 7.83%; as for `CCn1cc(NC(=O)N2CCN(C(=O)Oc3ccccc3)CC2)cn1`, 1.1%.
With `CCCN(Cc1cnn(C)c1)S(=O)(=O)c1cccc(F)c1C#N`, the cytotoxicity at 10 µM was -9.04%.
As for `CCC1CCCCCN1C(=O)c1ccc(N2CCC(O)CC2)cc1` (stereo unspecified), the figure is -9.77%; as for `COC(=O)c1ccoc1CN(C)CC(=O)NC1CC1`, -1.96%; as for `CC(C)(C)CN(CCC#N)C(=O)Nc1cccc(N2CCNC2=O)c1`, -9.86%.
The figure for `COc1cc2c(nn1)CCN(Cc1noc(-c3ccccc3)n1)C2` is -1.49%.
The figure for `CC(C)Cn1cc(NC(=O)c2cccc(N(C)C)c2)cn1` is 11.8%.
`CN(C)C(=O)c1cccc(CCNS(=O)(=O)c2ccccc2)c1`: the cytotoxicity at 10 µM is -4.12%.
The figure for `CC(C)(C)n1cc(NC(=O)C2CN(Cc3ccccc3)CCO2)cn1` (stereo unspecified) is 0.935%; for `Oc1cccc(C2CN(c3nnc(C4CC4)s3)CCO2)c1` (stereo unspecified) it is 1.07%.
As for `N#Cc1ccccc1C(=O)Nc1cccc(CN2CCC(CO)CC2)c1`, the figure is -140%.
For `O=C(CN1CCCC(Cn2cncn2)C1)Nc1cccnc1` (stereo unspecified), the cytotoxicity at 10 µM stood at 2.01%.
As for `COCCNC(=O)C1CCCN1S(=O)(=O)c1sc(=O)[nH]c1C` (stereo unspecified), the figure is 2.17%; as for `CN(CC(F)(F)F)C(=O)c1ccc(F)c(NS(C)(=O)=O)c1`, -2.05%.
The figure for `O=C(CC(F)(F)F)NC(c1ccc(Cl)cc1)c1ncon1` (stereo unspecified) is 2.14%; for `CC(=O)NCCc1ccc(S(=O)(=O)Nc2ccc(C)cc2F)s1` it is -5.48%.
With `O=C1NC(c2cnc(C3CCC3)s2)Nc2ncccc21` (stereo unspecified), the cytotoxicity at 10 µM is 0.992%.
Take `CC1CN(Cc2ccccc2)CCCN1CCNS(C)(=O)=O` (stereo unspecified): the cytotoxicity at 10 µM was -3.72%.
Regarding `CC(C)c1nc(C2CCCN(c3cnc4ccccc4n3)C2)no1` (stereo unspecified), the cytotoxicity at 10 µM worked out at 2.11%.
As for `Fc1ccc(CN2CCCC(Cn3cncn3)C2)c2ncccc12` (stereo unspecified), the figure is -12.4%; as for `CC(C)OCCNC(=O)C1CCC(=O)N(C2CCCC2)C1` (stereo unspecified), -12.5%.
The figure for `CCCc1cncnc1N1CCC2(CCC(=O)N(CCCO)C2)CC1` is 2.8%.
The figure for `COc1cccc(-c2n[nH]c3c2CN(C(=O)c2oc(C)cc2C)CC3)c1` is -3.17%.
`CC(C)CC(NC(=O)c1cc(C2CC2)n[nH]1)c1ncnn1C` (stereo unspecified): the cytotoxicity at 10 µM was determined as 4.93%.
As for `COCCC1(CO)CCCN(Cc2ccc(C(F)(F)F)nc2)C1` (stereo unspecified), the figure is -146%.
The figure for `COc1cccc2ccc(N3CCC(O)(c4ccc(C)cn4)CC3)nc12` is -0.942%; for `COCC(c1ccccn1)N(C)C(=O)c1cc(-c2cccn2C)n[nH]1` (stereo unspecified) it is -3.39%; for `CN(Cc1ccccc1)S(=O)(=O)N1C[C@H](C2CC2)[C@@H](N)C1` it is -159%.
As for `Cc1ccc(OC2(C(=O)O)CCN(C/C=C/c3ccco3)CC2)cc1`, the figure is -14.4%; as for `CCOC(=O)c1n[nH]cc1CN1CCOC(Cc2ccc(F)cc2)C1` (stereo unspecified), -3.92%.
As to `Cc1nc(O)cc(CN2CC=C(c3cnn(-c4ccccc4)c3)CC2)n1`, the cytotoxicity at 10 µM was -10.5%.
For `CN(CC(=O)N1CC(Oc2ccccc2Cl)C1)Cc1ccncc1`, the cytotoxicity at 10 µM is -2.67%.
For the compound `CCN(Cc1noc(C)n1)C(=O)CCc1scnc1C`, the cytotoxicity at 10 µM worked out at 2.13%.
Take `O=C(Nc1nncs1)N1CCCN(C2CCCCC2)CC1`: the cytotoxicity at 10 µM stood at 1.48%.
For the compound `COCCCN1CC2(CCCN(c3ncc4nc[nH]c4n3)C2)CCC1=O` (stereo unspecified), the cytotoxicity at 10 µM was -5.64%.
Turning to `O=C(NCc1cc2n(n1)CCCNC2)C1(c2ccc(Cl)cc2)CCC1`, the cytotoxicity at 10 µM was -9.72%.
The figure for `O=C(NCCc1nccs1)c1cn(CCN2CCNCC2)nn1` is -4.41%; for `COc1cc(CNC2CCc3nc(C)nn3C2)cc2c1OCO2` (stereo unspecified) it is -11.6%; for `Cc1nc(C)n(CC2CCCN(Cc3cccc(C(N)=O)c3)C2)n1` (stereo unspecified) it is -29%.
The figure for `CC(C)c1nc(C2CCCN(C(=O)CCc3cscn3)C2)no1` (stereo unspecified) is -17.2%.
The figure for `c1ccc(-c2nnc(CNC3CCCN(c4cccnn4)C3)o2)cc1` (stereo unspecified) is -9.45%; for `c1ccc2nc(N3CCOC(Cn4cncn4)C3)cnc2c1` (stereo unspecified) it is -11.5%.
Turning to `Cc1noc(C)c1CN1CCC(c2ccnn2CCO)CC1`, the cytotoxicity at 10 µM was -9.73%.
As for `Cc1nnc2n1CCN(CCCS(=O)(=O)c1ccccc1)C2`, the figure is -11.2%.
As for `CC(Cn1cccn1)NCc1csc(-c2ccsc2)n1` (stereo unspecified), the figure is -3.96%.
The figure for `CN(CCNC(=O)NCc1ccsc1)C1CCCC1` is -12.4%; for `Cc1cnn(CC2CN(Cc3nc4ccccc4n3C)CCO2)c1` (stereo unspecified) it is 0.338%; for `c1coc(-c2nc(CN3CCn4c(nnc4C4CC4)C3)cs2)c1` it is -4.64%.
With `COc1cccc(CNC(=O)CN2CCCCC2Cn2cccn2)c1` (stereo unspecified), the cytotoxicity at 10 µM was determined as 2.77%.
The figure for `COCCNC(=O)[C@H]1CN(Cc2scnc2C)C[C@H]2OCC[C@@H]12` is -8.94%; for `COc1ccc(C(C)NCc2c[nH]nc2C)cc1OC` (stereo unspecified) it is -3.75%; for `Cn1cccc1CN1CCC2(CCCN(C(=O)c3cccnc3)C2)CC1` it is -147%.
As for `c1c2c(nn1CC1CCOCC1)C(CNC1CCOCC1)OCC2` (stereo unspecified), the figure is 5.83%; as for `CCn1ncc2c1C(COCC1CC1)N(Cc1cnn(C)c1)CC2` (stereo unspecified), 8.98%; as for `O=C1CCCN1Cc1ncn2c1CN(C(=O)N1CCCC1)CCC2`, -2.36%.
As for `CN(C)C(=O)N1CCC2(CCCN(CCOc3ccccc3)C2)C1` (stereo unspecified), the figure is -0.537%.
Consider `COC1CC2(CCN(Cc3nccn3C)CC2)C1`, for which the cytotoxicity at 10 µM is -133%.
The figure for `CC(C)NC(=O)N1CC[C@H]2[C@H]1CCN2c1ncccn1` is -0.155%; for `CC(=O)N1CCS(=O)(=O)[C@@H]2CCN(CC(C)C)CC[C@@H]21` it is -142%.

These data come from ChEMBL document CHEMBL4513216, “Probing the Open Global Health Chemical Diversity Library for Multistage-Active Starting Points for Next-Generation Antimalarials” (ACS Infect Dis, 2020).
